In PMC2920133 (Biochemistry, 2010):
Positions count from the first letter of the chain named. Like-named read-outs stand apart in the source and are kept apart here.

Assays:
ArsD109 C12G/T15W = biological target: T1, ArsD109 C12G/T15W (Escherichia coli, UniProt P46003, C12G/T15W/W35Y/W97Y); assay: Intrinsic tryptophan fluorescence quenching, As; type: binding
T1 sequence (P46003 1-109 C12G/T15W/W35Y/W97Y): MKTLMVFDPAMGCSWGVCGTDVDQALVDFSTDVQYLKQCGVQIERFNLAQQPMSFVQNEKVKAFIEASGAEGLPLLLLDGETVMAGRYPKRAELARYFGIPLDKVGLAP
Method in brief: (§1)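 N-terminal His6 ArsD109 (W35/97Y, T15W, plus single Cys→Gly) expressed in BL21(DE3) with 0.3 mM IPTG for 3 h. Used at 1 μM in 50 mM MOPS-KOH pH 7.5 with 0.25 mM EDTA, room temperature. Sodium arsenite titrated. Quenching rate k_obs (ex 295 nm, em 345 nm) fitted per arsenite concentration; k_obs = k_off + k_on[As(III)], and Kd = k_off/k_on.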

[1] = biological target: ArsD109 V17W single-tryptophan derivative (Escherichia coli, UniProt P46003, V17W/W35Y/W97Y); type: binding; settings: for fluorescence quenching: high concentrations: 5 mM As(III) or 0.1 mM Sb(III) (Figure 2B)
[2] = biological target: ArsD109 T15W single-tryptophan derivative (Escherichia coli, UniProt P46003, T15W/W35Y/W97Y); assay: Intrinsic tryptophan fluorescence quenching, metalloid binding to T15W; settings: for fluorescence quenching: high concentrations: 5 mM As(III) or 0.1 mM Sb(III) (Figure 2B)
ArsD109 C18G/T15W = biological target: T2, ArsD109 C18G/T15W (Escherichia coli, UniProt P46003, C18G/T15W/W35Y/W97Y); assay: Intrinsic tryptophan fluorescence quenching, As; type: binding
T2 sequence (P46003 1-109 T15W/C18G/W35Y/W97Y): T1 sequence (P46003 1-109 C12G/T15W/W35Y/W97Y) with G12C, C18G
Method in brief: as §1

[3] = test system: single-tryptophan derivatives of ArsD109; type: binding, Escherichia coli; settings: 1 μM protein mixed with equimolar As(III), absence of added thiols
Method in brief: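 Single-tryptophan ArsD109 (N-terminal His6, W35/97Y background carrying T15W or V17W), expressed in E. coli BL21(DE3). Protein at 1 μM in 50 mM MOPS-KOH pH 7.5 with 0.25 mM EDTA, room temperature, no thiol added. Sodium arsenite added from concentrated stock. Trp fluorescence (ex 295 nm, em 345 nm) followed over time and corrected for dilution.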

ArsD109 C13G/T15W = biological target: T3, ArsD109 C13G/T15W (Escherichia coli, UniProt P46003, C13G/T15W/W35Y/W97Y); assay: Intrinsic tryptophan fluorescence quenching, As; type: binding
T3 sequence (P46003 1-109 C13G/T15W/W35Y/W97Y): T1 sequence (P46003 1-109 C12G/T15W/W35Y/W97Y) with G12C, C13G
Method in brief: as §1

ArsA ATPase = ArsA ATPase (Escherichia coli, UniProt P08690); assay: Coupled ATPase assay, metalloid-stimulated ArsA activity; type: biochemical; settings: DMSA titration
[4] = thiolate of GS^−1; cited from earlier work
ArsD109-ArsA = ArsD109-ArsA (Escherichia coli, UniProt P08690+P46003, DEL110-120); assay: Metalloid transfer assay on amylose column; type: biochemical; settings: 5 mM nucleotide
[5] = quenching of T15W fluorescence, retains Cys13 and Cys18
[6] = quenching of T15W fluorescence, retains Cys12 and Cys13
[7] = quenching of T15W fluorescence, retains Cys12 and Cys18
[8] = additive 5 mM, 50 μM sodium arsenite, pH 7.5

In the case of O=[As][O-].[Na+] [As(III), sodium arsenite], the Kd (ArsD109 C12G/T15W; calculated from koff/kon) is reported as 48 ± 3 µM, the koff (ArsD109 C12G/T15W; [5]) is reported as “(2.4 ± 0.1) × 10^−3 s^−1” and the kon (ArsD109 C12G/T15W; [5]) is reported as “(5 ± 0.1) × 10^−5 s^−1 μM^−1”. The “rate of fluorescence quenching at pH 9 relative to pH 7” value ([1]; 50 μM sodium arsenite, 1 μM V17W, absence of GSH) was ~ 10 fold, the “fluorescence change in the absence of GSH” value ([1]; 50 μM sodium arsenite, pH 7.5) was “decreased very slowly” and the fluorescence quenching [1] was “approximately 50%”. For the same compound, the Kd ([1]; read-out: Kd (binding affinity), calculated from koff/kon) was 2 ± 1 µM, the koff ([2]; As(III) concentration dependence of fluorescence quenching, no added thiols) was “(3 ± 1) × 10^−4 s^−1” and the Kd ([2]; calculated from koff/kon) was 1.5 ± 0.5 µM. The fluorescence quenching [2] was “approximately 50%”, the Kd (ArsD109 C18G/T15W; calculated from koff/kon) was 28 ± 3 µM and the koff (ArsD109 C18G/T15W; [6]) was “(1.4 ± 0.1) × 10^−3 s^−1”. The kon (ArsD109 C18G/T15W; [6]) was “(5 ± 0.1) × 10^−5 s^−1 μM^−1”, the “time to attain a steady-state level of fluorescence” value [3] was “more than 2 h” and the Kd (ArsD109 C13G/T15W; calculated from koff/kon) was 68 ± 6 µM. The koff (ArsD109 C13G/T15W; [7]) was “(2.7 ±0.1) × 10^−3 s^−1” and the kon (ArsD109 C13G/T15W; [7]) was “(4 ±0.2) × 10^−5 s^−1 μM^−1”.
In the case of O=C(O)[C@@H](S)[C@@H](S)C(=O)O [DMSA, dimercaptosuccinic acid], the “effect on basal activity of ArsA” value (ArsA ATPase; 0.3 μM ArsA alone) is reported as “did not affect” and the “effect on As(III)-stimulated rate of ArsA activity” value (ArsA ATPase; 0.3 μM ArsA, 0.5 mM sodium arsenite) is reported as “inhibited”.
With N[C@@H](CCC(=O)N[C@@H](CS)C(=O)NCC(=O)O)C(=O)O [GSH, reduced glutathione] the “acceleration of rate of As(III) fluorescence quenching” value ([1]; 5 mM GSH, 50 μM sodium arsenite, 1 μM V17W, pH 7.5) was 10 fold, the “rate of As(III) fluorescence quenching with additive” value ([1]; 5 mM GSH, 50 μM sodium arsenite, pH ≥8) was “too fast to measure accurately” and the “effect of additive on rate of fluorescence quenching by As(III)” value (from here on “effect of additive”) ([1]; additive 0.2 mM, 50 μM sodium arsenite, pH 7.5) was “had little effect”. The “effect of additive” value [1, 8] was “increased the rate substantially” and the pKa [4] was 8.7.
In the case of N[C@@H](CS)C(=O)O [L-cysteine], the “effect of additive” value [1, 8] is reported as “increased the rate of quenching”.
For Nc1ncnc2c1ncn2[C@@H]1O[C@H](COP(=O)([O-])OP(=O)([O-])O)[C@@H](O)[C@H]1O.[Mg+2] [MgADP], the “transfer of As(III) from MBP-ArsD109 to ArsA” value (“transfer of As(III)” for short) (ArsD109-ArsA; room temperature) was “As(III) eluted with MBP-ArsD109 and not with ArsA”.
In the case of Nc1ncnc2c1ncn2[C@@H]1O[C@H](CO[P@](=O)(O)O[P@](=O)(O)O[P@@](=O)(O)S)[C@@H](O)[C@H]1O [MgATP-γ-S], the “transfer of As(III)” value (ArsD109-ArsA; room temperature) is reported as “did not promote transfer”.
In the case of Nc1ncnc2c1ncn2[C@@H]1O[C@H](COP(=O)(O)OP(=O)([O-])OP(=O)([O-])O)[C@@H](O)[C@H]1O.[Mg+2] [MgATP], the “transfer of As(III)” value (ArsD109-ArsA; 4 °C) is reported as “almost no As(III) eluted with ArsA” and the “transfer of As(III)” value (ArsD109-ArsA; room temperature) is reported as “nearly all of the As(III) eluted in the ArsA-containing fractions”.
In the case of O.O.O.O=C([O-])[C@H]([O-])[C@@H]([O-])C(=O)[O-].O=C([O-])[C@H]([O-])[C@@H]([O-])C(=O)[O-].[K+].[K+].[Sb+3].[Sb+3] [Sb(III), potassium antimonyl tartrate], the “fluorescence quenching in the absence of added monothiols” value ([1]; 2.5 μM, pH 7.5) is reported as “rapidly quenched fluorescence”, the fluorescence quenching [1] is reported as “approximately 50%” and the fluorescence quenching [2] is reported as “approximately 50%”.
In the case of O=C(O)CCP(CCC(=O)O)CCC(=O)O [TCEP, tris(2-carboxyethyl)phosphine], the “effect of additive” value [1, 8] is reported as “did not increase the rate of quenching”.
With OCCS [β-mercaptoethanol] the “effect of additive” value [1, 8] was “increased the rate of quenching”.
